Assay results from different studies.
Each line is one published result; the experiments were not run side by side.
SP140: SP140 (Homo sapiens, UniProt Q13342)
ANKK1: Ankyrin repeat and protein kinase domain-containing protein 1 (ANKK1, Homo sapiens, UniProt Q8NFD2)

Cc1cc2c(cc1N1C(=O)c3cccc4c(Cl)ccc(c34)C1=O)n(C)c(=O)n2C  ΔTm (SP140; thermal stability, DSF; 10 µM): -0.9 °C
Cc1cnc(Nc2ccc(OCCN3CCCC3)cc2)nc1Nc1cccc(S(=O)(=O)NC(C)(C)C)c1  ΔTm (SP140; thermal stability, DSF; 10 µM): -0.01 °C
CCCOc1ccc(OC)c(F)c1C(=O)c1ccc(C(=O)N[C@@H]2CNC[C@H]2NC(=O)c2ccc3[nH]ncc3c2)cc1  remaining activity (Serine/threonine-protein kinase Sgk2 (SGK2, Homo sapiens, UniProt Q9HBY8); enzyme activity, inhibitor; 0.5 µM): 16%
Nc1ncnc2occ(-c3ccc(NC(=O)Nc4cc(C(F)(F)F)ccc4F)cc3)c12  remaining signal (ANKK1; cell-free assay; 20 µM): 3.6%
Oc1ccc(-c2nc(-c3ccncc3)c(-c3ccc(F)cc3)[nH]2)cc1  ΔTm (SP140; thermal stability, DSF; 10 µM): 0.36 °C
Cc1ccc(C(=O)Nc2ccc(CN3CCN(C)CC3)c(C(F)(F)F)c2)cc1C#Cc1cnc2cccnn12  remaining signal (ANKK1; cell-free assay; 23.5 nM): 56%
OCc1cc(C(O)CNCCCCCCOCCCCc2ccccc2)ccc1O (stereo not drawn)  inhibition (C-X-C chemokine receptor type 4 (CXCR4, Homo sapiens, UniProt P61073); calcium signal, antagonist; U87.CD4.CXCR4; 0.8 µM): 9%
Cc1ccc(S(=O)(=O)Nc2ccc(-n3nc(C(F)(F)F)cc3C(F)(F)F)cc2)cc1  remaining activity (Calcium release-activated calcium channel protein 1 (Rattus norvegicus, UniProt Q5M848); ion current, inhibitor, patch clamp; RBL-2H3; 3 µM): 60%
Oc1c(Br)cc(Oc2ccc(Br)cc2Br)cc1Br  Km (Sulfotransferase 1E1 (SULT1E1, Homo sapiens, UniProt P49888); enzyme activity, substrate): 4.23 µM
